From PubChem BioAssay
Rad51 HR inh – human RAD51 strand exchange inhibitors, primary screen, biochemical, fluorescence; hRad51 DNA strand exchange, fluorescence dequenching; inhibition, % at 10 µM; actives 0.085% (n = 200,000);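 active = inhibition above 40% at the single screening dose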
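Assay system: Human Rad51 nucleoprotein filaments preassembled on unlabelled ssDNA | Reagent: Donor/quencher-labelled 47-bp dsDNA substrate | Doses: One concentration, 10 µM final | Times: 37 °C 15-min filament assembly, 30-min compound preincubation, 15-min exchange | Technique: Fluorescein emission 520 nm, excitation 485 nm | Benchmarks: Plate control and blank wells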
CHOP inh – inhibitors of CHOP promoter induction, primary screen, cell-based, unfolded protein response, luciferase reporter. CHO-K1 CHOP-promoter luciferase, tunicamycin-induced, 15-18 h. inhibition, % at 10 µM. actives 3.8% (n = 220,000);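 active = compounds that reduced the stress-induced luciferase reporter signal by more than about 70% of percent inhibition, limit read from the data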
Wee1 degr inh – Wee1 degradation inhibitors, primary screen, cell-based, HeLa, Wee1K328M-luciferase, luminescence | Wee1-like protein kinase (Homo sapiens), P30291 | HeLa Luc-Wee1K328M stability; 100% = proteasome inhibitor MG132 effect | reporter increase, % at 5 µM | actives 1.2% (n = 220,000) | AID 1321, 2008;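 active = activation above the mean of all tested compounds plus 3 SD, set per screening run, cut at about 8.8% in these data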;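 also: cells exposed to compound for 20 h before luminescence read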
Target sequence (P30291 whole entry K328M): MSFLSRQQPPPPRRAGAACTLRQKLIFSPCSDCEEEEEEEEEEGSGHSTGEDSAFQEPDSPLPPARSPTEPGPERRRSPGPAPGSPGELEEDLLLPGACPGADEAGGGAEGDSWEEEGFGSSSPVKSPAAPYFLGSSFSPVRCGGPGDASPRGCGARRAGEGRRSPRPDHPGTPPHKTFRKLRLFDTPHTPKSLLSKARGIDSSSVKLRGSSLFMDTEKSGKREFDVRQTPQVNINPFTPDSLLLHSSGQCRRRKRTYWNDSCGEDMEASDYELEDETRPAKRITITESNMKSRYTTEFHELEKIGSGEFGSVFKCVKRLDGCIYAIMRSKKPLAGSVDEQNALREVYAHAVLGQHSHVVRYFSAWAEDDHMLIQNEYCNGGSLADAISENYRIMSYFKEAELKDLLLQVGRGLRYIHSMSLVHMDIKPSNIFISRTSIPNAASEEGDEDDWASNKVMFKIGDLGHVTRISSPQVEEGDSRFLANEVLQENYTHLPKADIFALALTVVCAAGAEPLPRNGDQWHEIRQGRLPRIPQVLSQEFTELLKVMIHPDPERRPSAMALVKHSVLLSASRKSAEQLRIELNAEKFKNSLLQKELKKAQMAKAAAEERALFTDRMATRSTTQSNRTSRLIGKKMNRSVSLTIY
Arbovirus inh – antivirals against arbovirus infection, primary screen, cell-based, full library, 10K replicate subset; arbovirus infection cell-based antiviral screen; inhibition, % at 10 µM; actives 0.37% (n = 200,000); AID 1251, 2008; in the data active = inhibition above about 30%
Lmaj promast – Leishmania major promastigote growth inhibition, primary screen. inhibition, % at 10 µM. AID 1063, 2008. actives 9% (n = 200,000). Leishmania major promastigotes, resazurin fluorescence viability;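 also: promastigotes grown with compound for 44 hours at 28 °C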
PKD1 inh – inhibitors of human PKD1 kinase, biochemical, fluorescence polarization; PKD1 kinase fluorescence polarization assay; inhibition, % (no concentration beside the values); actives 0.056% (n = 200,000); AID 797, 2007
Each line names hits and unclear results; the compound was inactive in the other large screens. Most compounds without a hit are left out; they make up all but 12% or so of the library. Rule as the data show it, unless noted: active = inhibition above about 50%; inactive = the rest.

OCC1(Cc2ccccc2)CCCN(C2CCCC2)C1 (stereo not drawn)	Lmaj promast 61
O=C(C[n+]1ccc(-c2cc(C(=O)Nc3cccc(C(F)(F)F)c3)c3ccccc3n2)cc1)c1cccc([N+](=O)[O-])c1	CHOP inh 81
Cc1ccc(NC(=O)Cc2cc(C(=O)O)c3ccccc3n2)c(C)c1	none
COCc1cc(=O)[nH]c2c1c(-c1ccccc1)nn2C	none (no result: Arbovirus inh, Lmaj promast, PKD1 inh)
CC(C)c1ccccc1NC(=O)c1cccc(NC(=O)c2ccccc2)c1	Lmaj promast 91
Cc1cc(C)cc(NC(=O)CSc2nc3c(oc4ccccc43)c(=O)n2-c2ccccc2)c1	Lmaj promast 61.3
CCN1C/C(=C\c2cccc([N+](=O)[O-])c2)C(=O)/C(=C/c2cccc([N+](=O)[O-])c2)C1	CHOP inh 108, Lmaj promast 100
CCOC(=O)N1CCN(C(=O)c2ccc(C)c(S(=O)(=O)Nc3cccc(C)c3C)c2)CC1	Lmaj promast 98
O=C(Cc1ccccc1)N[C@@H](Cc1ccccc1)c1nc2ccccc2[nH]1	none
CCCCNc1ccccc1C(=O)OCC(=O)Nc1ccc(S(N)(=O)=O)cc1	Lmaj promast 78
Clc1ccc(/C=N/Nc2ncnc3ccccc23)cc1Cl	CHOP inh 86.0 (no result: Rad51 HR inh)
O=C1C2C3CCC(C3)C2C(=O)N1Cc1ccccc1 (stereo not drawn)	Lmaj promast 57
c1ccc(SCCOCCn2cncn2)cc1	none
Cc1ccccc1OCCNc1cc(N2CC(C)NC(C)C2)ccc1[N+](=O)[O-] (stereo not drawn)	Lmaj promast 100.5
C[N+]1(CC(=O)OC2CCCCCCCCCCC2)CCCC1	Lmaj promast 100
COCCn1c(C)cc(/C=C2/NC(=O)N(c3ccc(Cl)cc3)C2=O)c1C	none
COC(=O)C1=C(C)N(Cc2ccco2)C(=O)N[C@@H]1c1ccco1	none (no result: CHOP inh, Wee1 degr inh, Arbovirus inh, Lmaj promast, PKD1 inh)
O=C(Nc1ccccc1N1CCOCC1)C1CCN(S(=O)(=O)c2ccccc2F)CC1	Lmaj promast 56
Cc1nn(-c2ccccc2)c2c1C(=O)N(Cc1ccccc1)C(=O)C(C)(C)C2	Lmaj promast 84
COc1ccccc1C1CCCN1Cc1nc(-c2ccc(C)s2)oc1C (stereo not drawn)	none
COc1ccc(OCC(O)CNC(=O)c2c(-c3ccccc3)noc2C)cc1 (stereo not drawn)	none (no result: Arbovirus inh, Lmaj promast, PKD1 inh)
O=c1c2cc(-c3ccccc3)sc2ncn1-n1cccc1	none
COc1ccc2cc3cc(C(=O)Nc4ccc5c(c4)OCO5)oc3nc2c1	Lmaj promast 100
O=C(NNC(=S)NC1CCCCC1)c1ccccc1O	none
COCCn1c(SCc2ccc(OC)c(F)c2)nc2ccccc2c1=O	Lmaj promast 100
C=CCSC1=N/C(=C\c2ccsc2)C(=O)S1	none
Cc1sc2nc(-c3ccncc3)[nH]c(=O)c2c1-c1ccccc1	none (no result: Rad51 HR inh)
O=C(Nc1ccccc1C(=O)NCc1ccccc1)c1ccccc1Br	none
CC(C)(C)C(=O)OCc1nc(-c2ccc(F)cc2)cs1	none (no result: Arbovirus inh, Lmaj promast, PKD1 inh)
CCOC(=O)N/N=C\c1ccc([N+](=O)[O-])o1	Lmaj promast 98
COc1cc(COCC(O)CN2CCN(CCN3C(=O)c4cccc5cccc(c45)C3=O)CC2)cc(OC)c1OC (stereo not drawn)	none (no result: Rad51 HR inh)
CC1CCN(c2nc3c(c(=O)[nH]c(=O)n3C)n2CC(C)CSc2nnnn2-c2ccccc2)CC1 (stereo not drawn)	Lmaj promast 97.7
COc1cc(CN2CCN(C(C)C)C(CCO)C2)ccc1OCc1ccccc1 (stereo not drawn)	none
O=C(OCc1cc(=O)n2c(n1)sc1ccccc12)c1ccc(O)cc1	Lmaj promast 59
COC(=O)c1ccc(NC(c2ccc(Cl)cc2)P(=O)(OC)OC)cc1 (stereo not drawn)	none
C=CCc1c(C)nc(N)[nH]c1=O	none
